Assay [1] concerns the target 5-hydroxytryptamine receptor 1B (Homo sapiens, UniProt P28222). The assay is described as follows: Agonist activity to the human recombinant 5-hydroxytryptamine 1B receptor. The assay is classed as functional. Put shortly:
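CHO Pro 5 cells stably transfected with human recombinant 5-HT1Dβ receptors. Compound was added to the culture medium for 30 min at 37 °C. The reaction was stopped with cold ethanolic 5 mM EDTA (2:1 v/v), and extracted cAMP was quantified by enzyme immunoassay, with serotonin as the reference agonist.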

The target of assay [2] is T1, 5-hydroxytryptamine receptor 1D (Homo sapiens, UniProt P28221). Nature of the assay: Compound was tested for its binding affinity against human recombinant 5-hydroxytryptamine 1D receptor alpha for comparison purpose.
T1 sequence (P28221 whole entry): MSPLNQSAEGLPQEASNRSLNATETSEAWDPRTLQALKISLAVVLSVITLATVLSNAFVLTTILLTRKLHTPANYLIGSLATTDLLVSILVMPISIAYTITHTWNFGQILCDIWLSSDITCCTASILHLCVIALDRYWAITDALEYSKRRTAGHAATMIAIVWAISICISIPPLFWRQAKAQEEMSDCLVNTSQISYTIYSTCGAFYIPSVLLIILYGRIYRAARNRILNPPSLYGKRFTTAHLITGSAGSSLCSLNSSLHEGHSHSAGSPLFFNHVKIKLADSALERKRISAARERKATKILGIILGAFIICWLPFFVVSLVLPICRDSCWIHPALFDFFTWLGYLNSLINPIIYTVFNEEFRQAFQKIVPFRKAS
In assay [3] the target is T1, 5-hydroxytryptamine receptor 1D. Nature of the assay: Compound was tested for its agonist activity against human 5-hydroxytryptamine 1D receptor alpha for comparison purpose. Format: functional.
The target is the same in assay [4]. Nature of the assay: Compound was tested for its agonist activity against human recombinant 5-hydroxytryptamine 1D receptor alpha for comparison purpose. The assay is classed as functional.

Sequence of 5-hydroxytryptamine receptor 1B (P28222 whole entry): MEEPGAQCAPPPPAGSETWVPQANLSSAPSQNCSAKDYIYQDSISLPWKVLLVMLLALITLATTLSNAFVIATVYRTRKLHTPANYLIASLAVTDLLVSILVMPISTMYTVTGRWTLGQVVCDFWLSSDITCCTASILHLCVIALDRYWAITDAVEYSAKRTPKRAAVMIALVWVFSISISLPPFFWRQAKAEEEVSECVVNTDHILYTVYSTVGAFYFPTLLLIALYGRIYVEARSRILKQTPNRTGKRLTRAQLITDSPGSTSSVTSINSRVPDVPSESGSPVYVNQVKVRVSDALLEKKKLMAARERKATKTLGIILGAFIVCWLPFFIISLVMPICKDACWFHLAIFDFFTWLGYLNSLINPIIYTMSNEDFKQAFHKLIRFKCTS

As usually defined, the Ki is a dissociation constant, usually derived from enzyme kinetics or from competition with a known ligand. `CN(C)CCCOc1ccccc1`: the Ki in assay [1] is above 10 µM.

In the case of `CCNCCOc1cccc2ccccc12`, the Ki in assay [1] came out at 0.066 µM.

Take `CNCCOc1ccccc1`: the Ki in assay [2] worked out at 1.8 µM; in assay [1] it was 5.96 µM.

With `CN(C)CCCCOc1cccc2ccccc12`, the Ki in assay [1] is 0.47 µM.

With `CCCN(C)CCCOc1ccccc1C1CCCC1`, the values for the Ki in assay [2] and in assay [1] were 0.143 µM and 1.2 µM, respectively.

With `CN(C)CCCOc1cccc2ccccc12`, the Ki in assay [1] stood at 0.255 µM.

Take `CNCCCOc1ccccc1`: the Ki in assay [1] worked out at 3.45 µM.

Take `CCCNCCOc1cccc2ccccc12`: in assay [1], the Ki amounted to 0.2 µM.

Take `CCCCN(CC)CCOc1cccc2ccccc12`: the Ki in assay [2] worked out at 0.112 µM; in assay [1] it was 1.23 µM.

Consider `CNCCOc1cccc2ccccc12`, for which the Ki in assay [1] stood at 0.026 µM; in assay [3], 0.034 µM.

With `CC(C)NCCOc1cccc2ccccc12`, the Ki in assay [1] came to 0.12 µM.

As to `CN(C)CCOc1cccc2ccccc12`, the Ki in assay [1] was 0.094 µM.

Consider `CC(C)NCCOc1cccc2[nH]ccc12`, for which, in assay [1], the Ki worked out at 1.12 µM.

Consider `CC(C)NCCCOc1cccc2ccccc12`, for which the Ki in assay [1] came out at 7.66 µM.

Turning to `CN(C)CCCNc1ccccc1`, the Ki in assay [1] was above 10 µM.

With `CC(C)NCCCOc1cccc2[nH]ccc12`, in assay [1], the Ki is above 10 µM.

Regarding `CCCN(C)CCOc1ccccc1C1CCCC1`, the figures for the Ki in assay [2] and in assay [1] were 0.082 µM and 0.425 µM, respectively.

For `CN(CCOc1cccc2ccccc12)Cc1ccccc1`, the Ki in assay [2] stood at 0.59 µM; in assay [1], 0.26 µM.

Consider `CCCN(C)CCOc1cccc2ccccc12`, for which the values for the Ki in assay [2] and in assay [1] were 0.103 µM and 0.75 µM, respectively.

Regarding `CNCCOc1cccc(C)c1C`, in assay [1], the Ki was found to be 0.316 µM.

Consider `CCCCN(CCCC)CCOc1cccc2ccccc12`, for which the Ki in assay [1] is 2.68 µM.

`OCCNCCOc1cccc2ccccc12`: the Ki in assay [1] was 0.107 µM; in assay [4], 0.068 µM.

As to `NCCOc1cccc2ccccc12`, the Ki in assay [1] was found to be 0.1 µM.

On to `NCCCOc1cccc2ccccc12`, for which the Ki in assay [1] amounted to 0.29 µM.

For the molecule `CC(C)NCC(O)COc1cccc2[nH]ccc12` (racemic) [PINDOLOL], in assay [1], the inhibition constant (Ki) was above 10 µM.

`CC(C)NCC(O)COc1cccc2[nH]ccc12` (single isomer, unassigned; (-)) [PINDOLOL]: the Ki in assay [1] came out at 2.6 µM.

Values taken from ChEMBL document CHEMBL1130280, “2-(1-Naphthyloxy)ethylamines with enhanced affinity for human 5-HT1D beta (h5-HT1B) serotonin receptors” (J Med Chem, 1997).
